Source: ChEMBL document CHEMBL4480400, “Development of an N-Acyl Amino Acid That Selectively Inhibits the Glycine Transporter 2 To Produce Analgesia in a Rat Model of Chronic Pain” (J Med Chem, 2019)

Columns and labels:
[1] = target: T1, Sodium- and chloride-dependent glycine transporter 2 (Homo sapiens, UniProt Q9Y345); assay: Inhibition of recombinant human GlyT2a expressed in Xenopus laevis oocytes assessed as reduction in channel current by two-electrode voltage clamp electrophysiology; assay type: cell-based
T1 sequence (Q9Y345 whole entry): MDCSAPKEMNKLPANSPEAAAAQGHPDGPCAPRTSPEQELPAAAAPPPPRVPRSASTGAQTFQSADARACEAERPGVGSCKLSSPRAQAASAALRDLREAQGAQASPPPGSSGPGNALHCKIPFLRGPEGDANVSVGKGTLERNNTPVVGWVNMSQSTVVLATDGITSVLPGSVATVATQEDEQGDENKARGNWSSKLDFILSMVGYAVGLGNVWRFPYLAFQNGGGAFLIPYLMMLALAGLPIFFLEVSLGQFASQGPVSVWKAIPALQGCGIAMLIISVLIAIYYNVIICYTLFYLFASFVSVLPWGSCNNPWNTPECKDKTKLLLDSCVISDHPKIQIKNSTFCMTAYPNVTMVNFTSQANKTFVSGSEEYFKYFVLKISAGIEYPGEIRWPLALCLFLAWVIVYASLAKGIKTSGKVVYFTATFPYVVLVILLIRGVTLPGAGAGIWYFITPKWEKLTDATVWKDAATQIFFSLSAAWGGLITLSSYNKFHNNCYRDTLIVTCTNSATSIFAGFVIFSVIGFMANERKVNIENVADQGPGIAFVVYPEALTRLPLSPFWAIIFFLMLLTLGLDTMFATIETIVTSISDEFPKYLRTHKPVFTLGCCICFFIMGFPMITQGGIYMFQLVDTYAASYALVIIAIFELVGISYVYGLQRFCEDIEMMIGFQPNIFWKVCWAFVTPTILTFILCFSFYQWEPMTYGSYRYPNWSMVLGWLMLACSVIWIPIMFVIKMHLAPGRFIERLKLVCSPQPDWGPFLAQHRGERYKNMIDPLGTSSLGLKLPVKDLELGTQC

[2] = target: T2, Sodium- and chloride-dependent glycine transporter 1 (Homo sapiens, UniProt P48067); assay: Inhibition of recombinant human GlyT1b expressed in Xenopus laevis oocytes assessed as reduction in channel current by two-electrode voltage clamp electrophysiology; assay type: cell-based
T2 sequence (P48067 whole entry): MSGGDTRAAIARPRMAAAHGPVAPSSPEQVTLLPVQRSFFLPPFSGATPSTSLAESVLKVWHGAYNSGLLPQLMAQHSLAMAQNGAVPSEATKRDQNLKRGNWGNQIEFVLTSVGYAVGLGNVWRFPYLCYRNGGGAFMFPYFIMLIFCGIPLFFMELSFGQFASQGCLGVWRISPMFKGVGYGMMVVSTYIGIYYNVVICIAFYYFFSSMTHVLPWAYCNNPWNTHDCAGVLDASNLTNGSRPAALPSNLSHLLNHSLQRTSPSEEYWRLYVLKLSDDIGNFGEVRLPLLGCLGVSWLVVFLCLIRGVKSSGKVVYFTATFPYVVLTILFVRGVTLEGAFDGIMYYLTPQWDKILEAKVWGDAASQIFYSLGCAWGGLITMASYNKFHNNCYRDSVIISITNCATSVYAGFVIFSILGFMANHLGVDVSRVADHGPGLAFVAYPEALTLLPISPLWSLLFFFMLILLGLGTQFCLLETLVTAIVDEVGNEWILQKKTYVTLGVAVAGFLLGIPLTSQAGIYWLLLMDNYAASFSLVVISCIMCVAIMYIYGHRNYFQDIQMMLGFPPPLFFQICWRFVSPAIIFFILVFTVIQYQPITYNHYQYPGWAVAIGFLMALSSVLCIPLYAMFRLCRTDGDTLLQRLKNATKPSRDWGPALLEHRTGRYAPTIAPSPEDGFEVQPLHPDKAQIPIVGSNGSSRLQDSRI

[3] = target: T3, Sodium- and chloride-dependent glycine transporter 2 (Homo sapiens) (UniProt Q9Y345); assay: Inhibition of recombinant human GlyT2a expressed in Xenopus laevis oocytes assessed as reduction in channel current by two-electrode voltage clamp electrophysiology relative to control; assay type: cell-based
T3 sequence (whole entry): T1 sequence (Q9Y345 whole entry)

[4] = target: T1, Sodium- and chloride-dependent glycine transporter 2; assay: Reversible non-competitive inhibition of human GlyT2a expressed in Xenopus laevis oocytes by two-electrode voltage clamp electrophysiology; assay type: cell-based
Method in brief: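 Xenopus laevis stage V-VI oocytes injected with 4.6 ng GlyT2 cRNA, kept 2-5 days at 16-18 °C in ND96 (pH 7.55). Two-electrode voltage clamp at -60 mV. Glycine concentration responses recorded without inhibitor, then after 2 min pre-application of inhibitor (10 nM, 30 nM or 1 μM) in ND96. Currents normalised per cell to Imax at 300 μM glycine without inhibitor; EC50 and Imax compared by ANOVA.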

[5] = Degradation half life in rat plasma at 1000 ng/ml by LC-MS/MS analysis; assay type: ADME, cell-free
Method in brief: (§1)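 Pooled human plasma (3 donors) or pooled male Sprague-Dawley rat plasma, thawed at 37°C. Spiked to a nominal 1000 ng/mL final (0.2% DMSO, 0.4% acetonitrile final) and incubated at 37°C. Aliquots were snap-frozen at time points over 4 h (n=3 per time point). Quantified by LC-MS against a same-species blank-plasma calibration with a leucine enkephalin internal standard.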

[6] = Degradation half life in human plasma at 1000 ng/ml by LC-MS/MS analysis; assay type: ADME, cell-free; method in brief: as §1
[7] = Drug degradation in human plasma at 1000 ng/ml measured over 240 mins by LC-MS/MS analysis; assay type: ADME, cell-free; conditions: read-out: Drug degradation; method in brief: as §1

Structure (SMILES) | IC50 [1] | IC50 [2] | Imax [3] | IC50 [4] | t1/2 [5] | t1/2 [6] | metabolised at 4 h, 1000 ng/ml [7]
CCCCCCCC/C=C\CCCCCCCC(=O)N[C@@H](CO)C(=O)O | 496 nM | > 3000 nM | 73.1% |  |  |  | 
CCCCCCCC/C=C\CCCCCCCC(=O)N[C@H](C(=O)O)C(C)C | 1170 nM | > 30000 nM | 90.1% |  |  |  | 
CCCCC/C=C\C/C=C\C/C=C\C/C=C\CCCC(=O)NCC(=O)O [ARACHIDONOYL GLYCINE] |  |  |  | 9000 nM |  |  | 
CCCCCCCC/C=C\CCCCCCCC(=O)N[C@@H](Cc1c[nH]c2ccccc12)C(=O)O | 54.6 nM | > 10000 nM | 86.2% |  |  |  | 
CCCCCCCC/C=C\CCCCCCCC(=O)N[C@@H](CCSC)C(=O)O | 29.2 nM | > 3000 nM | 91.2% |  |  |  | 
CCCCCCCC/C=C\CCCCCCCC(=O)N[C@H](Cc1cnc[nH]1)C(=O)O | 313 nM | > 3000 nM | 82.1% |  |  |  | 
CCCCCCCC/C=C\CCCCCCCC(=O)N[C@@H](Cc1cnc[nH]1)C(=O)O | 130 nM | > 3000 nM | 78.4% |  |  |  | 
CCCCCCCC/C=C\CCCCCCCC(=O)N[C@H](CC(C)C)C(=O)O | > 30000 nM | > 30000 nM | 35.6% |  |  |  | 
CCCCCCCCCCCCCCCC(=O)O[C@H](CC(=O)[O-])C[N+](C)(C)C |  |  |  | 600 nM |  |  | 
CCCCCCCC/C=C\CCCCCCCC(=O)N[C@@H](CCN)C(=O)O | 152 nM | > 3000 nM | 82.7% |  |  |  | 
CCCCCCCC/C=C\CCCCCCCC(=O)NCCCCCN | 560 nM | > 3000 nM | 86.7% |  |  |  | 
CCCCCCCC/C=C\CCCCCCCC(=O)N[C@@H](Cc1ccccc1)C(=O)O | 214 nM | > 10000 nM | 54.7% |  |  |  | 
CCCCCCCC/C=C\CCCCCCCC(=O)N[C@H](CC(=O)O)C(=O)O | 1810 nM | > 10000 nM | 92.5% |  |  |  | 
CCCCCCCC/C=C\CCCCCCCC(=O)N[C@@H](CCCNC(=N)N)C(=O)O | 47.9 nM | > 3000 nM | 87.2% |  |  |  | 
CCCCC/C=C\C/C=C\C/C=C\C/C=C\CCCC(=O)N[C@@H](C)C(=O)O |  |  |  | 9000 nM |  |  | 
CCCCCCCC/C=C\CCCCCCCC(=O)N[C@H](C)C(=O)O | 2330 nM | > 30000 nM | 81.7% |  |  |  | 
CCCCCCCC/C=C\CCCCCCCC(=O)N[C@H](Cc1c[nH]c2ccccc12)C(=O)O | > 10000 nM | > 10000 nM | 14.2% |  |  |  | 
CCCCCCCC/C=C\CCCCCCCC(=O)N[C@@H](CC(=O)O)C(=O)O | 865 nM | > 10000 nM | 76.7% |  |  |  | 
CCCCCCCC/C=C\CCCCCCCC(=O)NCC(=O)O [OLEOYL GLYCINE] | 500 nM | > 30000 nM | 66.8% | 500 nM | 0.45 h | > 17.03 h | < 15%

Structure (SMILES) | IC50 [1] | IC50 [2] | Imax [3] | IC50 [4] | t1/2 [5] | t1/2 [6] | metabolised at 4 h, 1000 ng/ml [7]
CCCCCCCC/C=C\CCCCCCCC(=O)N[C@@H](CCC(=O)O)C(=O)O | 4350 nM | > 10000 nM | 100% |  |  |  | 
CCCCCCCC/C=C\CCCCCCCC(=O)N[C@@H](C)C(=O)O | 1230 nM | > 30000 nM | 89.8% |  |  |  | 
CCCCCCCC/C=C\CCCCCCCC(=O)N[C@@H](CN)C(=O)O | 182 nM | > 3000 nM | 58.2% |  |  |  | 
CCCCCCCC/C=C\CCCCCCCC(=O)N[C@@H](CCCCN)C(=O)OC | 91.3 nM | > 3000 nM | 78.8% |  |  |  | 
CCCCCCCC/C=C\CCCCCCCC(=O)N[C@H](CCCNC(=N)N)C(=O)O | 69.2 nM | > 3000 nM | 70.9% |  |  |  | 
CCCCCCCC/C=C\CCCCCCCC(=O)N[C@H](CCSC)C(=O)O | 259 nM | > 3000 nM | 68.6% |  |  |  | 
CCCCCCCC/C=C\CCCCCCCC(=O)N[C@@H](CC(N)=O)C(=O)O | 613 nM | > 10000 nM | 92.7% |  |  |  | 
CCCCCCCC/C=C\CCCCCCCC(=O)O[C@H](CC(=O)[O-])C[N+](C)(C)C |  |  |  | 340 nM |  |  | 
CCCCCCCC/C=C\CCCCCCCC(=O)N[C@H](Cc1ccccc1)C(=O)O | > 10000 nM | > 10000 nM | 42.3% |  |  |  | 
CCCCCCCC/C=C\CCCCCCCC(=O)N[C@H](CCC(=O)O)C(=O)O | 3750 nM | > 10000 nM | 91.6% |  |  |  | 
CCCCCCCC/C=C\CCCCCCCC(=O)N[C@H](CCc1ccccc1)C(=O)O | > 10000 nM | > 10000 nM | 10.2% |  |  |  | 
CCCCCCCC/C=C\CCCCCCCC(=O)N[C@@H](CC(C)C)C(=O)O | 143 nM | > 10000 nM | 72.2% |  |  |  | 
CCCCCCCC/C=C\CCCCCCCC(=O)N[C@@H](CCCC)C(=O)O | 259 nM | > 10000 nM | 64.5% |  |  |  | 
CCCCC/C=C\C/C=C\C/C=C\C/C=C\CCCC(=O)NCCCC(=O)O [ARACHIDONOYL GABA] |  |  |  | 12000 nM |  |  | 
CCCCCCCC/C=C\CCCCCCCC(=O)N[C@H](CO)C(=O)O | 64.8 nM | > 3000 nM | 73.6% |  |  |  | 
CCCCCCCC/C=C\CCCCCCCC(=O)N[C@@H](CCCN)C(=O)O | 31.6 nM | > 3000 nM | 86% |  |  |  | 
CCCCCCCC/C=C\CCCCCCCC(=O)N[C@@H](C(=O)O)C(C)C | 1000 nM | > 30000 nM | 56.7% |  |  |  | 
CCCCCCCC/C=C\CCCCCCCC(=O)N[C@@H](CCc1ccccc1)C(=O)O | 151 nM | > 10000 nM | 75.1% |  |  |  | 
